Activity calls are given as the source filed them. The rule behind the calls is not given here.
How the values were obtained:
KB = assay: Cytotoxicity against human KB cells after 3 days by resazurin microplate assay; type: functional, cell-based; settings: 72 h
Outline: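 KB cells (ATCC CCL-17) harvested in log phase and diluted to 7 × 10^4 cells/mL, then added to samples diluted in 0.5% DMSO. Incubated 3 days at 37 °C, 5% CO2, then resazurin added and plates held 4 h at 37 °C. Fluorescence read at ex 530/em 590 nm. IC50 fitted from 6 two-fold serial concentrations; six replicate experiments.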

[1] = target: DNA topoisomerase 2-alpha (Homo sapiens) (UniProt P11388); assay: Inhibition of human topoisomerase 2-alpha-mediated decatenation of kinetoplast DNA at 50 uM after 1 hr by agarose gel electrophoretic analysis
Outline: (§1)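 kDNA (60 ng) incubated with 2 units of human TopoIIα, with or without compound, for 1 h at 37 °C. Buffer: 50 mM Tris-Cl pH 8.0, 150 mM NaCl, 10 mM MgCl2, 0.5 mM dithiothreitol, 2 mM ATP. Decatenation judged by presence or absence of enzyme activity.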

Vero = assay: Cytotoxicity against african geen monkey Vero cells after 4 days by GFP reporter assay; type: cell-based, Chlorocebus sabaeus
Outline: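 Vero cells (GFP-expressing, grown with geneticin at 37 °C, 5% CO2) added to test compounds diluted in 0.5% DMSO and incubated 4 days at 37 °C, 5% CO2. Bottom-read fluorescence at ex 485/em 535 nm; day-0 background subtracted from the day-4 signal. Typical values from six replicate experiments.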

[2] = target: DNA topoisomerase 2-alpha (Homo sapiens) (UniProt P11388); assay: Inhibition of human topoisomerase 2-alpha-mediated decatenation of kinetoplast DNA at 10 to 20 uM after 1 hr by agarose gel electrophoretic analysis; outline: as §1
[3] = target: DNA topoisomerase 2-alpha (Homo sapiens) (UniProt P11388); assay: Inhibition of human topoisomerase 2-alpha-mediated decatenation of kinetoplast DNA at 5 uM after 1 hr by agarose gel electrophoretic analysis; outline: as §1
[4] = Chlorocebus sabaeus, Vero, 96 h, read-out: IC50

DNA topoisomerase 2-alpha (Homo sapiens), sequence (P11388 whole entry): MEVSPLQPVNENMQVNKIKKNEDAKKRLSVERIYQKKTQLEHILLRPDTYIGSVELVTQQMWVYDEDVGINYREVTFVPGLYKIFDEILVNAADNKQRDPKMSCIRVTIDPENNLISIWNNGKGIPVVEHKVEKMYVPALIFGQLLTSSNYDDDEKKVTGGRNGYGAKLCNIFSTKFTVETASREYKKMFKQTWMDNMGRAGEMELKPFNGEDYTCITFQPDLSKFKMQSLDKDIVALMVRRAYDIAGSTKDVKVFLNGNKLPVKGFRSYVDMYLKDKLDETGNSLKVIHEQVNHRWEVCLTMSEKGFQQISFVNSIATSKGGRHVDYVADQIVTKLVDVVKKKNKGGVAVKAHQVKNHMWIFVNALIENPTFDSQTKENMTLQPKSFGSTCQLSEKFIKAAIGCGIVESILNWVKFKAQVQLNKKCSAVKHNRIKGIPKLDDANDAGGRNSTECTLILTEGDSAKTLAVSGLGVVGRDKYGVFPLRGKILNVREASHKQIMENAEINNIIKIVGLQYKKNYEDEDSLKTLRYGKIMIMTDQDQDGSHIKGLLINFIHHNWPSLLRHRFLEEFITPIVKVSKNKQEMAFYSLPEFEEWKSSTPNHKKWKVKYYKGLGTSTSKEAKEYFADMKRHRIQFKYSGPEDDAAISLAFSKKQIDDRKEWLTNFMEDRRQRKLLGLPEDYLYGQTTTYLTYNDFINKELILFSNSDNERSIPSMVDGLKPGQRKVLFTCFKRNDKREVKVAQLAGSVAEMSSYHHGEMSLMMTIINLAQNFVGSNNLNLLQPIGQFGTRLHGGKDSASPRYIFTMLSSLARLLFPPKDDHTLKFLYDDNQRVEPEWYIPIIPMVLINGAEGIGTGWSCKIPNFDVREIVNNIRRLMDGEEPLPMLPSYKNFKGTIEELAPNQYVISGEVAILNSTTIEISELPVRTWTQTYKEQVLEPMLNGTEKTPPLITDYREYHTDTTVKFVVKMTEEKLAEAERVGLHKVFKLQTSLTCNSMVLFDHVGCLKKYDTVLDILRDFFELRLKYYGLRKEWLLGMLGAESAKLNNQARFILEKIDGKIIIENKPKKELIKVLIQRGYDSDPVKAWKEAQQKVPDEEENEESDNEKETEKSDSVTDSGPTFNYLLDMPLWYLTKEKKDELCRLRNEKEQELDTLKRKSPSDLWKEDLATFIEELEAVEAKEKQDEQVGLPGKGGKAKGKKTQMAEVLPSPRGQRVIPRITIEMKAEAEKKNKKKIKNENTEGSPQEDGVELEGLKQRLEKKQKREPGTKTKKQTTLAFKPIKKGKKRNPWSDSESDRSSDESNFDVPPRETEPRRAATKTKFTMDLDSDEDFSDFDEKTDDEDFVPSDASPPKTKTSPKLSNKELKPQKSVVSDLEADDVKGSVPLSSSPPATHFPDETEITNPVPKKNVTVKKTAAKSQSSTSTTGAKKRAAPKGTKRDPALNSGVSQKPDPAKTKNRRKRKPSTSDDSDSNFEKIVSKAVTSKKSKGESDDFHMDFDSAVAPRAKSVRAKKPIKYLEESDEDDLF

Structure (SMILES) | IC50 (KB) | IC50 (Vero; [4]) | other results
CCC(C)C(=O)OCC(C)(C)CC1=C(O)C(=O)c2ccccc2C1=O (configuration not stated) | 4.65 µM | – | –
CCCCCCCCCCCCCCCCCC(=O)OCC(C)(C)CC1=C(O)C(=O)c2ccccc2C1=O | 76.7 µM | – | –
CCCCCCCCCCCCCCCC(=O)OCC(C)(C)CC1=C(O)C(=O)c2ccccc2C1=O | 27.1 µM | – | inhibition [1]: Active
CCCCCCC(C)C(=O)NCC(C)(C)CC1=C(O)C(=O)c2ccccc2C1=O (configuration not stated) | 23.7 µM | 15.5 µM | –
CCCC(=O)OCC(C)(C)CC1=C(O)C(=O)c2ccccc2C1=O | 43 µM | – | –
CCCCCC(=O)OCC(C)(C)CC1=C(O)C(=O)c2ccccc2C1=O | 41 µM | – | –
CCC(C)C(=O)NCC(C)(C)CC1=C(O)C(=O)c2ccccc2C1=O (configuration not stated) | 102 µM | – | IC50 (Vero; vero): Non-toxic
CCCCCCC(=O)NCC(C)(C)CC1=C(O)C(=O)c2ccccc2C1=O | 28.2 µM | 24.8 µM | –
CCCCCCCCCCCC(=O)NCC(C)(C)CC1=C(O)C(=O)c2ccccc2C1=O | 12.8 µM | 13.9 µM | –
CCCCCCCCCCC(=O)NCC(C)(C)CC1=C(O)C(=O)c2ccccc2C1=O | 17.6 µM | 14.9 µM | –
CC(C)C(=O)NCC(C)(C)CC1=C(O)C(=O)c2ccccc2C1=O | 94.6 µM | – | IC50 (Vero; vero): Non-toxic
CCCCCCCCCCCCCCCCCC(=O)NCC(C)(C)CC1=C(O)C(=O)c2ccccc2C1=O | 6.35 µM | 5.76 µM | –
CCCCCCCCCCCCCC(=O)NCC(C)(C)CC1=C(O)C(=O)c2ccccc2C1=O | 25.1 µM | 9.81 µM | –
CCCCCCCCCCC(=O)OCC(C)(C)CC1=C(O)C(=O)c2ccccc2C1=O | 54.8 µM | – | –
CCCCCCC(C)C(=O)OCC(C)(C)CC1=C(O)C(=O)c2ccccc2C1=O (configuration not stated) | 16.8 µM | – | –
CCCCCCC(=O)OCC(C)(C)CC1=C(O)C(=O)c2ccccc2C1=O | 14.4 µM | – | –

Structure (SMILES) | IC50 (KB) | IC50 (Vero; [4]) | other results
CCCCCCCC(=O)NCC(C)(C)CC1=C(O)C(=O)c2ccccc2C1=O | 24.6 µM | 18.4 µM | –
CCCC(C)C(=O)OCC(C)(C)CC1=C(O)C(=O)c2ccccc2C1=O (configuration not stated) | 1.76 µM | – | inhibition [1]: Active
CCCCCCCC(=O)OCC(C)(C)CC1=C(O)C(=O)c2ccccc2C1=O | 38.3 µM | – | –
CCCCCCCCC(=O)OCC(C)(C)CC1=C(O)C(=O)c2ccccc2C1=O | 38.7 µM | – | –
CCCCCCCCCCCC(=O)OCC(C)(C)CC1=C(O)C(=O)c2ccccc2C1=O | 35.7 µM | – | –
CCCCCC(=O)NCC(C)(C)CC1=C(O)C(=O)c2ccccc2C1=O | 40.2 µM | 46.6 µM | –
CC(C)C(=O)OCC(C)(C)CC1=C(O)C(=O)c2ccccc2C1=O | 14.4 µM | – | –
CCCCCCCCCCCCCCCC(=O)NCC(C)(C)CC1=C(O)C(=O)c2ccccc2C1=O | 5.12 µM | 5.6 µM | inhibition [2]: Active; inhibition [1]: Active; inhibition [3]: inactive
COc1cccc2c1C(=O)c1c(O)c3c(c(O)c1C2=O)C[C@@](O)(C(=O)CO)C[C@@H]3O[C@H]1C[C@H](N)[C@H](O)[C@H](C)O1 [DOXORUBICIN] | 0.96 µM | – | –
CCCCCCCCCC(=O)OCC(C)(C)CC1=C(O)C(=O)c2ccccc2C1=O | 55.5 µM | – | –
CCCCCCCCCC(=O)NCC(C)(C)CC1=C(O)C(=O)c2ccccc2C1=O | 18.5 µM | 15 µM | –
CCCCCCCCC(=O)NCC(C)(C)CC1=C(O)C(=O)c2ccccc2C1=O | 19.7 µM | 16.7 µM | –
CCCCC(=O)OCC(C)(C)CC1=C(O)C(=O)c2ccccc2C1=O | 27.8 µM | – | –
CCCC(C)C(=O)NCC(C)(C)CC1=C(O)C(=O)c2ccccc2C1=O (configuration not stated) | 47.1 µM | 48.1 µM | inhibition [1]: Active
CCCCCCCCCCCCCC(=O)OCC(C)(C)CC1=C(O)C(=O)c2ccccc2C1=O | 51.4 µM | – | –
CCC(=O)OCC(C)(C)CC1=C(O)C(=O)c2ccccc2C1=O | 84.4 µM | – | –

Source: ChEMBL document CHEMBL2311465, “Synthesis of novel naphthoquinone aliphatic amides and esters and their anticancer evaluation” (Eur J Med Chem, 2013)
